Measured values published in ChEMBL document CHEMBL1123166, “Design and synthesis of 2-(arylamino)-4(3H)-quinazolinones as novel inhibitors of rat lens aldose reductase” (J Med Chem, 1986).

Experiments:
[1] = target: Aldo-keto reductase family 1 member B1 (Rattus norvegicus, UniProt P07943); experiment: Compound was tested for its ability to inhibit crude aldose reductase obtained from rat lens
[2] = target: Aldo-keto reductase family 1 member B1 (Rattus norvegicus) (UniProt P07943); experiment: Compound was tested for its ability to inhibit crude aldose reductase obtained from rat lens at 100 uM concentration
Summary of the method: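 Crude enzyme prepared from rat lens. Reaction at pH 6.2 in 0.1 M phosphate buffer with 0.104 mM NADPH and 1.5 mM DL-glyceraldehyde as substrate. NADPH consumption followed at 340 nm against a blank lacking substrate. Percent inhibition from rate versus substrate-only control. IC50 from linear regression of log dose-response using at least three concentrations, three replicates each, for compounds exceeding 50% inhibition at 100 μM.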

Structure (SMILES) | IC50 [1] | inhibition [2]
COc1cc2nc(Nc3ccccc3)nc(O)c2cc1OC |  | 17.4%
Cc1nc2ccccc2c(=O)n1-c1ccc(C(=O)O)cc1 | 214 µM | 
Oc1nc(NCc2ccccc2)nc2ccccc12 |  | 3.9%
O=S(=O)(O)c1ccc(Nc2nc(O)c3ccccc3n2)cc1 |  | 42.6%

Next, values leading:

IC50 [1] | inhibition [2] | Structure (SMILES)
57 µM |  | O=C(O)c1ccc(Nc2nc3ccccc3c(=O)[nH]2)cc1O
34 µM |  | COc1cc2nc(Nc3ccc(C(=O)O)cc3)[nH]c(=O)c2cc1OC
 | 22.4% | COc1cc2nc(NCc3ccccc3)nc(O)c2cc1OC
 | 5.9% | Oc1nc(Nc2ccccc2)nc2ccccc12
50 µM |  | O=C(O)c1ccc(Nc2nc3ccccc3c(=O)[nH]2)cc1
75 µM |  | O=c1[nH]c(Nc2ccc(O)cc2)nc2ccccc12
